“Also recorded” adds a separate entry of the source.
Experiments:
[1] = test system: P. gingivalis ATCC 33277; assay: Percent growth inhibition of planktonic P. gingivalis, colorimetric WST-1 assay; format: cell-based, Porphyromonas gingivalis; conditions: for P. gingivalis growth inhibition: 2.5 h after addition of WST-1; for inhibition at 100 µM / inhibition at 10 µM: Porphyromonas gingivalis, ATCC33277, read-out: P. gingivalis growth inhibition
[2] = test system: BEAS-2B; assay: Mammalian cytotoxicity assay; format: cell-based, human; conditions: for concentration up to which no toxicity was observed (BEAS-2B): range 0–62.6 μg/mL, 24 h; for non-toxic concentration as fold of bactericidal concentration (BEAS-2B): vs bactericidal concentration against P. gingivalis
Summary of the method: (§1)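 Cells counted at about 80% confluence and seeded in 96-well plates: 10,000 cells/well for HEK-293, 3,000 cells/well for BEAS-2B and HepG2. Adhered 16 h at 37 °C, 5% CO2. Fresh medium with test compound at 0–62.6 μg/mL (from 1000× stocks) or 0.1% DMSO added, 24 h. Resazurin added 6 h; fluorescence read at 560/590 nm. Survival expressed relative to DMSO wells after medium-only blank subtraction.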

[3] = test system: HEK-293; assay: Mammalian cytotoxicity assay; format: cell-based, human; conditions: for concentration up to which no toxicity was exhibited (HEK-293): range 0–62.6 μg/mL, 24 h; for non-toxic concentration as fold of bactericidal concentration (HEK-293): vs bactericidal concentration against P. gingivalis
Summary of the method: as §1

[4] = test system: HepG2; assay: Mammalian cytotoxicity assay; format: cell-based; conditions: for concentration up to which no toxicity was exhibited (HepG2): range 0–62.6 μg/mL, 24 h; for non-toxic concentration as fold of bactericidal concentration (HepG2): vs bactericidal concentration against P. gingivalis
Summary of the method: as §1

[5] = test system: P. gingivalis ATCC 33277; assay: Colony forming unit; format: cell-based, Porphyromonas gingivalis; conditions: 24 h exposure, CFUs counted after 5 days
Summary of the method: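 P. gingivalis ATCC 33277 at 1 × 10^8 cells/well, grown exponentially in supplemented BHI under anaerobic conditions in 96-well plates. Exposed 24 h to test compound in DMSO at 1, 10 or 100 μM. Negative controls were medium or DMSO; positive controls were tetracycline 2.81 μM and zafirlukast 25 and 50 μM. Cultures diluted 1:400, spread on blood agar, and CFUs counted after 5 days anaerobic.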

[6] = Cytotoxic effect on oral epithelial cells; format: cell-based, human; conditions: human, OKF6/hTERT immortalized oral keratinocyte cells
[7] = test system: immortalized oral keratinocyte (OKF6) cells; assay: Cytotoxic effect on oral epithelial cells; format: cell-based, human; conditions: 24 h, microscopy
[8] = test system: F. nucleatum ATCC 25586; assay: Percent growth inhibition, colorimetric WST-1 assay; format: cell-based, Fusobacterium nucleatum; conditions: 24 h, 30 min after addition of WST-1
Summary of the method: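 F. nucleatum was grown in supplemented BHI to log phase (3–4 h after subculture), then seeded at 10^8 cells/well in 90 μL. It was exposed anaerobically to test compound in DMSO (1, 10, 100 μM) for 24 h. WST-1 reagent was added, and absorbance was read at 405 nm (reference 600 nm). % inhibition = 100 × [OD(control) − OD(treated)]/OD(control).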

[9] = test system: P. gingivalis ATCC 33277 biofilm; assay: Inhibition of mono-species biofilm growth, safranin staining; format: cell-based, Porphyromonas gingivalis; conditions: at all concentrations tested (10, 25, 50, and 100 μM), 48 h
Summary of the method: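 P. gingivalis ATCC 33277 at 1 × 10^8 bacteria/well, grown logarithmically in supplemented BHI in 96-well plates. Exposed to test compound in DMSO (10, 25, 50, 100 μM) for 48 h, anaerobic, gentle shaking. Negative controls were medium or DMSO; positive controls were tetracycline 2.81 μM and zafirlukast 50 μM. Medium removed, biofilm washed three times with PBS, stained with 0.1% safranin, and percentage biofilm growth determined.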

[10] = test system: murine red blood cells (mRBCs); assay: Hemolytic activity against murine red blood cells; format: cell-based; conditions: at concentrations up to 27 μg/mL, data not shown
[11] = at all concentrations tested (1, 10, and 100 μM)

Row | SMILES | P. gingivalis growth inhibition ([1]; 100 μM, 24 h) | inhibition at 100 µM [1] | concentration up to which no toxicity was observed (BEAS-2B) [2] | concentration up to which no toxicity was exhibited (HEK-293) [3] | concentration up to which no toxicity was exhibited (HepG2) [4] | growth inhibition by CFU assay (bactericidal activity) ([5]; 10 μM) | P. gingivalis growth inhibition ([1]; 10 μM, 24 h) | P. gingivalis growth inhibition ([1]; 1 μM, 24 h) | also measured
1 | COc1ccc(Cc2cn(C)c3ccc([N+](=O)[O-])cc23)cc1C(=O)NS(=O)(=O)c1ccccc1F [Compound 21a] | comparable or superior activity | 61 to 73% | up to 62.6 μg/mL | up to 62.6 μg/mL | up to 62.6 μg/mL |  |  |  | non-toxic concentration as fold of bactericidal concentration (BEAS-2B) [2]: 11- to 13 fold; non-toxic concentration as fold of bactericidal concentration (HEK-293) [3]: 11- to 13 fold; non-toxic concentration as fold of bactericidal concentration (HepG2) [4]: 11- to 13 fold
2 | COc1ccc(Cc2cn(C)c3ccc([N+](=O)[O-])cc23)cc1C(=O)NS(=O)(=O)c1ccccc1Cl [Compound 21b] | comparable or superior activity | 61 to 73% | up to 31.3 μg/mL | up to 62.6 μg/mL | up to 62.6 μg/mL |  |  |  | growth inhibition by CFU assay (bactericidal activity) ([5]; 10 μM, 10 µM): bactericidal; non-toxic concentration as fold of bactericidal concentration (BEAS-2B) [2]: 6 fold; viability at 24 h, 10 µM [6]: 9 to 63%; viability at 24 h, 100 µM [6]: 5 to 23%; cytotoxicity to OKF6 cells by cell morphology and density ([7]; 100 μM): slight increase in cytotoxicity; non-toxic concentration as fold of bactericidal concentration (HEK-293) [3]: 11- to 13 fold; non-toxic concentration as fold of bactericidal concentration (HepG2) [4]: 11- to 13 fold
3 | COc1ccc(Cc2cn(C)c3ccc([N+](=O)[O-])cc23)cc1C(=O)NS(=O)(=O)c1ccccc1Br [Compound 21c] | comparable or superior activity | 61 to 73% | up to 31.3 μg/mL | up to 62.6 μg/mL | up to 62.6 μg/mL |  |  |  | growth inhibition by CFU assay (bactericidal activity) ([5]; 10 μM, 10 µM): bactericidal; non-toxic concentration as fold of bactericidal concentration (BEAS-2B) [2]: 6 fold; viability at 24 h, 10 µM [6]: 9 to 63%; viability at 24 h, 100 µM [6]: 5 to 23%; cytotoxicity to OKF6 cells by cell morphology and density ([7]; 10 μM): low toxicity; cytotoxicity to OKF6 cells by cell morphology and density ([7]; 100 μM): slight increase in cytotoxicity; non-toxic concentration as fold of bactericidal concentration (HEK-293) [3]: 11- to 13 fold; non-toxic concentration as fold of bactericidal concentration (HepG2) [4]: 11- to 13 fold
4 | COc1ccc(Cc2cn(C)c3ccc([N+](=O)[O-])cc23)cc1C(=O)NS(=O)(=O)c1c(F)cccc1F [Compound 21d] | comparable or superior activity | 61 to 73% |  |  |  | not bactericidal |  |  | growth inhibition against F. nucleatum ([8]; 1 μM): no activity; growth inhibition against F. nucleatum ([8]; 10 μM): no activity
5 | COc1ccc(Cc2cn(C)c3ccc([N+](=O)[O-])cc23)cc1C(=O)NS(=O)(=O)c1ccc([N+](=O)[O-])cc1 [Compound 21g] | comparable or superior activity |  |  |  |  | bactericidal | comparable or superior activity |  | biofilm growth [9]: at least 86%
6 | CCn1cc(Cc2ccc(OC)c(C(=O)NS(=O)(=O)c3ccc([N+](=O)[O-])cc3)c2)c2cc([N+](=O)[O-])ccc21 [Compound 22g] | comparable or superior activity |  |  |  |  | not bactericidal | comparable or superior activity |  | 
7 | CCCn1cc(Cc2ccc(OC)c(C(=O)NS(=O)(=O)c3ccccc3F)c2)c2cc([N+](=O)[O-])ccc21 [Compound 23a] |  |  |  |  |  |  |  | little to no activity | 
8 | CCCn1cc(Cc2ccc(OC)c(C(=O)NS(=O)(=O)c3ccc([N+](=O)[O-])cc3)c2)c2cc([N+](=O)[O-])ccc21 [Compound 23g] | comparable or superior activity |  |  |  |  | not bactericidal | comparable or superior activity | comparable or superior activity | inhibition at 10 µM [1]: 77 to 90%; P. gingivalis growth inhibition [1, 11]: 60–90%
9 | CCCCn1cc(Cc2ccc(OC)c(C(=O)NS(=O)(=O)c3ccccc3F)c2)c2cc([N+](=O)[O-])ccc21 [Compound 24a] |  |  |  |  |  |  |  | little to no activity | 
10 | CCCCn1cc(Cc2ccc(OC)c(C(=O)NS(=O)(=O)c3ccc([N+](=O)[O-])cc3)c2)c2cc([N+](=O)[O-])ccc21 [Compound 24g] | comparable or superior activity |  |  |  |  |  | comparable or superior activity | comparable or superior activity | inhibition at 10 µM [1]: 77 to 90%; P. gingivalis growth inhibition [1, 11]: 69–90%; growth inhibition by CFU assay (bactericidal activity) ([5]; 100 μM): bactericidal activity; viability at 24 h, 10 µM [6]: 9 to 63%; viability at 24 h, 100 µM [6]: 5 to 23%; cytotoxicity to OKF6 cells by cell morphology and density ([7]; 10 μM): low toxicity; also recorded: little to no cytotoxicity; cytotoxicity to OKF6 cells by cell morphology and density ([7]; 100 μM): slight decrease in cell density
11 | COc1ccc(Cc2cn(CC(C)C)c3ccc([N+](=O)[O-])cc23)cc1C(=O)NS(=O)(=O)c1ccc([N+](=O)[O-])cc1 [Compound 25g] | comparable or superior activity | 61 to 73% |  |  |  | not bactericidal |  |  | 
12 | COc1cc(C(=O)NS(=O)(=O)c2ccccc2C)ccc1Cc1cn(C)c2ccc(NC(=O)OC3CCCC3)cc12 [ZAF, zafirlukast, reference compound] |  |  | up to 62.6 μg/mL | up to 31.3 μg/mL | up to 62.6 μg/mL |  |  |  | viability at 24 h, 25 µM [6]: 41%
13 | C[C@@H]1[C@H](O)[C@@H](C)/C=C/C=C/C=C/C=C/C=C/C=C/C=C/[C@H](O[C@@H]2O[C@H](C)[C@@H](O)[C@H](N)[C@@H]2O)C[C@@H]2O[C@](O)(C[C@@H](O)C[C@@H](O)[C@H](O)CC[C@@H](O)C[C@@H](O)CC(=O)O[C@H]1C)C[C@H](O)[C@H]2C(=O)O [amphotericin B] |  |  |  |  |  |  |  |  | hemolytic activity [10]: 0%

From paper PMC12123421 (Journal of medicinal chemistry, 2022)
